# According to PubChem BioAssay AID624176 (Southern Research Specialized Biocontainment Screening …, 2012):
# pIC50: −log10 of the molar value. Activity calls are given as the source filed them.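 The calls were made as follows: active = inhibition of 30% or more at any tested concentration; inactive = the rest.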
# Biological target: Aminopeptidase N (Plasmodium falciparum (isolate 3D7)) (UniProt O96935)
# Experiment: inhibition of P. falciparum M1 aminopeptidase – biochemical, QFRET fluorogenic substrate, set 3, counter-screen for PfM18AAP inhibitor project, dose response (AID 624176)
# Conditions: recombinant PfM1AAP, H-Leu-NHMec fluorogenic cleavage
# How it was run: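 Test system: purified recombinant Plasmodium falciparum M1 alanyl aminopeptidase (PfM1AAP); quantity: PfM1AAP at 5 µg/mL final; signal: fluorescence of released NHMec, excitation 370 nm, emission 460 nm; measure: IC50 from constrained four-parameter fit; doses: 10-point twofold series from 100 µM; timing: reaction 90 min, room temperature; also added: H-Leu-NHMec substrate, 0.1 mM; replication: triplicate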
# Sequence of Aminopeptidase N (Plasmodium falciparum (isolate 3D7)) (O96935 whole entry, looked up): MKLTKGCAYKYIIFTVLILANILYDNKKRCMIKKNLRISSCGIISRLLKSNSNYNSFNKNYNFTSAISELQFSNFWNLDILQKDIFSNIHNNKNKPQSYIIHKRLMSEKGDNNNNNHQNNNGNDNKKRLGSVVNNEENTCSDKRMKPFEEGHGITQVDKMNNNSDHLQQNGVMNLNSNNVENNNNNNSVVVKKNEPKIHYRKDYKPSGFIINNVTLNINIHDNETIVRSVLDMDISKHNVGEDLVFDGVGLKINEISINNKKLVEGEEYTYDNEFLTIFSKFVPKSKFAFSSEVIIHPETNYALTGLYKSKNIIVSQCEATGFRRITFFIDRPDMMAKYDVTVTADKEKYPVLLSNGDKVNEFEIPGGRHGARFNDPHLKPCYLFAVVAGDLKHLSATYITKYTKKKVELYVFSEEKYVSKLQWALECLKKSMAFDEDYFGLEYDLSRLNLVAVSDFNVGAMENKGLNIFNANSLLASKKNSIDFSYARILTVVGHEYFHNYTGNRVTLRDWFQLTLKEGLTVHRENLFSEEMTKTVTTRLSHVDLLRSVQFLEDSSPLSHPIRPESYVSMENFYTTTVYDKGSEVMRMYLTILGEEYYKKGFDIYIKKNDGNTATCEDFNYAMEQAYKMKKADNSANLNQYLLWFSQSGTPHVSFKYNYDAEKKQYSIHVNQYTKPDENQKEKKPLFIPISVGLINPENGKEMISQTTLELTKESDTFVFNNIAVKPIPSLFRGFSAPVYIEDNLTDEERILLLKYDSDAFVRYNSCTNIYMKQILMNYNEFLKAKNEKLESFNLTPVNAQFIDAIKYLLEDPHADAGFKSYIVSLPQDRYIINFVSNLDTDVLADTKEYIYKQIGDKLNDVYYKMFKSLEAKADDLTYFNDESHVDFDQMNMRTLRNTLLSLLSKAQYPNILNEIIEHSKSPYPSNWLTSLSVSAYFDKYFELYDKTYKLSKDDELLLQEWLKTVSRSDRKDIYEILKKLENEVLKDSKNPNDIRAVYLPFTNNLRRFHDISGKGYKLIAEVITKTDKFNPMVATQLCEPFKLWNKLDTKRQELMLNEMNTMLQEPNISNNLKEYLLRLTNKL
row,pIC50,SMILES
1,4.13,Oc1ccc(C2CCN(c3ccnc4ccccc34)CC2)cc1O
2,4.21,CN(CCc1ccc(O)c(O)c1)c1ncnc2ccccc12
3,4.13,Oc1ccc(CCNc2ccnc3cc(Cl)ccc23)cc1O
4,4.33,Oc1ccc(C2CCN(c3ccnc4ccccc34)C2)cc1O (stereo not given)
5,4.25,Oc1cccc(CCNc2ccnc3ccccc23)c1O
6,3.98,Cc1cccc2c(NCCc3ccc(O)c(O)c3)ccnc12

# The remaining lines, values behind:
row,SMILES,pIC50
1,CN(CCc1ccc(O)c(O)c1)c1ccnc2cc(Cl)ccc12,4.12
2,CCN(CCc1ccc(O)c(O)c1)c1c2ccccc2nc2ccccc12,4.00
3,Cc1cc(N(C)CCc2ccc(O)c(O)c2)c2ccccc2n1,4.00
4,CN(CCc1ccc(O)c(O)c1)c1ccnc2c(F)cccc12,4.08

# Same assay, conditions: recombinant PfM1AAP, H-Leu-NHMec fluorogenic cleavage; at 100 µM (top of the series)
row,inhibition,SMILES
1,inactive,COc1cc(Br)c(CCNc2ccnc3ccccc23)cc1OC
2,inactive,COc1ccc(CCNc2ncnc3ccccc23)cc1OC
3,inactive,COc1ccc(CCNc2ccnc3c(F)cccc23)cc1OC
4,inactive,COc1ccc(CCNc2ccnc3cc(Cl)ccc23)cc1OC
5,inactive,COc1ccc(CCNc2ccnc3c(C)cccc23)cc1OC

# The next lines start with the molecule.
row,SMILES,inhibition
1,COc1ccc(CCNC(=O)c2cc(C)ccc2N)cc1OC,inactive
2,Nc1c2ccccc2nc2ccccc12,inactive
3,COc1cc(Br)c(CCNc2c3c(nc4ccccc24)CCCC3)cc1OC,inactive
4,COc1ccc(CCCNc2c3c(nc4ccccc24)CCCC3)cc1OC,inactive
5,Clc1c2c(nc3ccccc13)CCCC2,inactive
6,CCOc1ccc2nccc(N(C)CCc3ccc(OC)c(OC)c3)c2c1,inactive
7,CCOc1ccc2nccc(NCCc3ccc(OC)c(OC)c3)c2c1,inactive
8,COc1ccc(CCNc2cc(C)nc3ccccc23)cc1OC,inactive
9,COc1ccc(CCN(C)c2c3ccccc3nc3ccccc23)cc1OC,inactive
10,COc1ccc(CCCN(C)c2c3ccccc3nc3ccccc23)cc1OC,inactive
11,CCN(CCc1ccc(OC)c(OC)c1)c1c2ccccc2nc2ccccc12,inactive
12,COc1ccc(CCN(C)c2ccnc3cc(Cl)ccc23)cc1OC,inactive
13,COc1ccc(CCN(C)c2cc(C)nc3ccccc23)cc1OC,inactive
14,COc1ccc(CCN(C)c2ccnc3c(F)cccc23)cc1OC,inactive
15,COc1ccc(CCNc2c3c(nc4ccc(C)cc24)CCCC3)cc1OC,inactive
16,COc1ccc(CCN(C)c2ncnc3ccccc23)cc1OC,inactive
17,COc1ccc(C2CCN(c3ccnc4ccccc34)CC2)cc1OC,inactive
18,COc1ccc(CCN(C)c2ccnc3c(C)cccc23)cc1OC,inactive
19,COc1cc(Br)c(CCNc2c3ccccc3nc3ccccc23)cc1OC,inactive
20,COc1ccc(C2CCN(c3ccnc4ccccc34)C2)cc1OC (stereo not given),inactive
